Laboratory results: ChEMBL document CHEMBL1139352, “Synthesis and evaluation of novel inhibitors of Pim-1 and Pim-2 protein kinases” (J Med Chem, 2009)

Experiments:
Mus musculus [1] = experiment: Toxicity in Swiss Webster mouse assessed as albumin level at 50 mg/kg, ip daily for 7 days measured after 7 days; format: organism-based; parameters: dose 50 mg/kg, route intraperitoneal; conditions: in vivo, 168 h
Mus musculus [2] = experiment: Toxicity in Swiss Webster mouse assessed as alkaline phosphatase level at 50 mg/kg, ip daily for 7 days measured after 7 days; format: organism-based; parameters: dose 50 mg/kg, route intraperitoneal; conditions: in vivo, 168 h
Mus musculus [3] = experiment: Toxicity in Swiss Webster mouse assessed as amylase level at 3 mg/kg, ip daily for 7 days measured after 7 days; format: organism-based; parameters: dose 3 mg/kg, route intraperitoneal; conditions: in vivo, 168 h
Mus musculus [4] = experiment: Toxicity in Swiss Webster mouse assessed as amylase level at 50 mg/kg, ip daily for 7 days measured after 7 days; format: organism-based; parameters: dose 50 mg/kg, route intraperitoneal; conditions: in vivo, 168 h
Mus musculus [5] = experiment: Toxicity in Swiss Webster mouse assessed as blood urea nitrogen level at 3 mg/kg, ip daily for 7 days measured after 7 days; format: organism-based; parameters: dose 3 mg/kg, route intraperitoneal; conditions: in vivo, 168 h
Mus musculus [6] = experiment: Toxicity in Swiss Webster mouse assessed as blood urea nitrogen level at 50 mg/kg, ip daily for 7 days measured after 7 days; format: organism-based; parameters: dose 50 mg/kg, route intraperitoneal; conditions: in vivo, 168 h
Mus musculus [7] = experiment: Toxicity in Swiss Webster mouse assessed as phosphate level at 10 mg/kg, ip daily for 7 days measured after 7 days; format: organism-based; parameters: dose 10 mg/kg, route intraperitoneal; conditions: in vivo, 168 h
Mus musculus [8] = experiment: Toxicity in Swiss Webster mouse assessed as creatinine level at 3 mg/kg, ip daily for 7 days measured after 7 days; format: organism-based; parameters: dose 3 mg/kg, route intraperitoneal; conditions: in vivo, 168 h
Mus musculus [9] = experiment: Toxicity in Swiss Webster mouse assessed as creatinine level at 50 mg/kg, ip daily for 7 days measured after 7 days; format: organism-based; parameters: dose 50 mg/kg, route intraperitoneal; conditions: in vivo, 168 h
Mus musculus [10] = experiment: Toxicity in Swiss Webster mouse assessed as Na+ level at 3 mg/kg, ip daily for 7 days measured after 7 days; format: organism-based; parameters: dose 3 mg/kg, route intraperitoneal; conditions: in vivo, 168 h
Mus musculus [11] = experiment: Toxicity in Swiss Webster mouse assessed as glucose level at 10 mg/kg, ip daily for 7 days measured after 7 days; format: organism-based; parameters: dose 10 mg/kg, route intraperitoneal; conditions: in vivo, 168 h
Mus musculus [12] = experiment: Toxicity against mouse JC cells xenografted BALB/c mouse assessed as loss of body weight at 50 mg/kg, ip for 5 days per week; format: organism-based; parameters: dose 50 mg/kg, route intraperitoneal; conditions: in vivo, 120 h
[13] = Antitumor activity against mouse JC cells xenografted BALB/c mouse assessed as tumor growth inhibition at 50 mg/kg, ip for 5 days per week; format: functional; parameters: scale not given: the % may be the effect or the level left; conditions: route intraperitoneal
Summary of the method: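 Syngeneic model: female Balb/c mice were implanted subcutaneously with 1 × 10⁶ JC murine mammary adenocarcinoma cells in PBS. Once tumors were palpable, mice were randomized into groups. They received intraperitoneal injections once daily, five days per week, of either vehicle (50% DMSO : 50% PBS) or 50 mg/kg. Tumor volume was taken as (L × W²)/2. n = 5 mice per group; mean ± standard error.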

Mus musculus [14] = experiment: Toxicity in Swiss Webster mouse assessed as hemoglobin level at 10 mg/kg, ip daily for 7 days measured after 7 days; format: organism-based; parameters: dose 10 mg/kg, route intraperitoneal; conditions: in vivo, 168 h
Mus musculus [15] = experiment: Toxicity in Swiss Webster mouse assessed as hemoglobin level at 50 mg/kg, ip daily for 7 days measured after 7 days; format: organism-based; parameters: dose 50 mg/kg, route intraperitoneal; conditions: in vivo, 168 h
[16] = biological target: Serine/threonine-protein kinase Sgk1 (Homo sapiens) (UniProt O00141); experiment: Inhibition of SGK1 at 5 uM
[17] = biological target: Proto-oncogene tyrosine-protein kinase Src (Homo sapiens) (UniProt P12931); experiment: Inhibition of SRC at 5 uM
Mus musculus [18] = experiment: Toxicity in Swiss Webster mouse assessed as white blood cell count at 10 mg/kg, ip daily for 7 days measured after 7 days; format: organism-based; parameters: dose 10 mg/kg, route intraperitoneal; conditions: in vivo, 168 h
Summary of the method: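 Six-week-old female Swiss Webster mice (about 25 g) received intraperitoneal injections daily for 7 days. Doses were 3, 10 or 50 mg/kg, with a vehicle group (30% PEG-400, 5% Tween-80, 65% DMSO). Values are reported as ranges per group.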

Mus musculus [19] = experiment: Toxicity in Swiss Webster mouse assessed as lymphocyte count at 3 mg/kg, ip daily for 7 days measured after 7 days; format: organism-based; parameters: dose 3 mg/kg, route intraperitoneal; conditions: in vivo, 168 h
Mus musculus [20] = experiment: Toxicity in Swiss Webster mouse assessed as albumin level at 10 mg/kg, ip daily for 7 days measured after 7 days; format: organism-based; parameters: dose 10 mg/kg, route intraperitoneal; conditions: in vivo, 168 h
[21] = biological target: RAC-gamma serine/threonine-protein kinase (Homo sapiens) (UniProt Q9Y243); experiment: Inhibition of AKT3 at 5 uM
[22] = biological target: Cytoplasmic tyrosine-protein kinase BMX (Homo sapiens) (UniProt P51813); experiment: Inhibition of BMX at 5 uM
Sequence of Cytoplasmic tyrosine-protein kinase BMX (Homo sapiens) (P51813 whole entry): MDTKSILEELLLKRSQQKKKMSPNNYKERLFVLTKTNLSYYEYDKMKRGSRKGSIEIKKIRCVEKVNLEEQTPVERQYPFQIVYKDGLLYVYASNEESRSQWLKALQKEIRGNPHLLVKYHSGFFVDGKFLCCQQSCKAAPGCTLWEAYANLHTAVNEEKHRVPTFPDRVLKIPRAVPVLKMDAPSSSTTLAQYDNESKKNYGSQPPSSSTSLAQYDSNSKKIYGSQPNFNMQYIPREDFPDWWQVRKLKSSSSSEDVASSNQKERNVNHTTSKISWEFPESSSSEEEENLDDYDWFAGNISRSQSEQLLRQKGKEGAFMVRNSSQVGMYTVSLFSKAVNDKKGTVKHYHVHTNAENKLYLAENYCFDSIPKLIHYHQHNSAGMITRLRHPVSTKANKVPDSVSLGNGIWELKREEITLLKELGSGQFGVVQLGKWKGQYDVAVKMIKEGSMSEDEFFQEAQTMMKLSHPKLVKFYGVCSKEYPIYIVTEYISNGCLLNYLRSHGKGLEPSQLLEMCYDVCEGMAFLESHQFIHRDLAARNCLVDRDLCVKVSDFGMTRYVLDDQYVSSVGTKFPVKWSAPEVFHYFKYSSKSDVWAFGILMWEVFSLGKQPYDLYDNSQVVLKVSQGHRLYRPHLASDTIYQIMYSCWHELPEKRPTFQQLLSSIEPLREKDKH

[23] = biological target: Calcium/calmodulin-dependent protein kinase type IV (Homo sapiens) (UniProt Q16566); experiment: Inhibition of CAMK4 at 5 uM
[24] = biological target: Cyclin-dependent kinase 2 (Homo sapiens) (UniProt P24941); experiment: Inhibition of CDK2 at 5 uM
[25] = biological target: Serine/threonine-protein kinase Chk2 (Homo sapiens) (UniProt O96017); experiment: Inhibition of CHK2 at 5 uM
[26] = biological target: Casein kinase I isoform delta (Homo sapiens) (UniProt P48730); experiment: Inhibition of CK1delta at 5 uM
[27] = biological target: RAF proto-oncogene serine/threonine-protein kinase (Homo sapiens) (UniProt P04049); experiment: Inhibition of c-Raf at 5 uM
Sequence of RAF proto-oncogene serine/threonine-protein kinase (Homo sapiens) (P04049 whole entry): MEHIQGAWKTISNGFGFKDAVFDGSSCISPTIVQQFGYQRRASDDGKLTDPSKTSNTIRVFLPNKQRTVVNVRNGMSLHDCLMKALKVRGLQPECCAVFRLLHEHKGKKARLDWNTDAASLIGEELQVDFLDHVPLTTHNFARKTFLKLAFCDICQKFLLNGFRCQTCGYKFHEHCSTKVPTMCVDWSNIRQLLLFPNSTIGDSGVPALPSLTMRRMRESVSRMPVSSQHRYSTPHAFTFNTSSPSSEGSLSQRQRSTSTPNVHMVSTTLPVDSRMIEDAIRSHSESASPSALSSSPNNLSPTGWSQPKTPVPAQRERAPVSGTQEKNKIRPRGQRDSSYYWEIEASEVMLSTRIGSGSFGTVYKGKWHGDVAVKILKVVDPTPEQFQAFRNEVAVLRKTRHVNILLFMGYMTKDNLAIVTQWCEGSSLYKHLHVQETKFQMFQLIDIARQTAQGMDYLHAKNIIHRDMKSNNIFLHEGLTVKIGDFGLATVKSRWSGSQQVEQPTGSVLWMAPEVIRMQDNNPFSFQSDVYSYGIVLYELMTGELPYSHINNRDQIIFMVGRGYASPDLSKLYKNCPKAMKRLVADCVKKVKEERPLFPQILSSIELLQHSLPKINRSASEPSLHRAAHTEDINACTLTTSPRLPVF

[28] = biological target: Dual specificity tyrosine-phosphorylation-regulated kinase 1A (Homo sapiens) (UniProt Q13627); experiment: Inhibition of DYRK1alpha at 5 uM
[29] = biological target: Mitogen-activated protein kinase 1 (Homo sapiens) (UniProt P28482); experiment: Inhibition of Erk2 at 5 uM
Sequence of Mitogen-activated protein kinase 1 (Homo sapiens) (P28482 whole entry): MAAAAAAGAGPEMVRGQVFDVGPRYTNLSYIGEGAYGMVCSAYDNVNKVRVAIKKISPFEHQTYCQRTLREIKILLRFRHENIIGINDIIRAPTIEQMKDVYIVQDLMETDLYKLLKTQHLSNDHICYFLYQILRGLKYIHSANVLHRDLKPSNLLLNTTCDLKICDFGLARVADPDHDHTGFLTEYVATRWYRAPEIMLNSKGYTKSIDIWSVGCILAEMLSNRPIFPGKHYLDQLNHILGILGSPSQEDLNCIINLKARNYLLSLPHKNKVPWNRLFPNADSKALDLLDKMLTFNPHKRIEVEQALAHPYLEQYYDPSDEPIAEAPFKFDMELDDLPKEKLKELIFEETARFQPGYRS

[30] = biological target: Fibroblast growth factor receptor 1 (Homo sapiens) (UniProt P11362); experiment: Inhibition of FGFR1 at 5 uM
Sequence of Fibroblast growth factor receptor 1 (Homo sapiens) (P11362 22-822 limits assumed): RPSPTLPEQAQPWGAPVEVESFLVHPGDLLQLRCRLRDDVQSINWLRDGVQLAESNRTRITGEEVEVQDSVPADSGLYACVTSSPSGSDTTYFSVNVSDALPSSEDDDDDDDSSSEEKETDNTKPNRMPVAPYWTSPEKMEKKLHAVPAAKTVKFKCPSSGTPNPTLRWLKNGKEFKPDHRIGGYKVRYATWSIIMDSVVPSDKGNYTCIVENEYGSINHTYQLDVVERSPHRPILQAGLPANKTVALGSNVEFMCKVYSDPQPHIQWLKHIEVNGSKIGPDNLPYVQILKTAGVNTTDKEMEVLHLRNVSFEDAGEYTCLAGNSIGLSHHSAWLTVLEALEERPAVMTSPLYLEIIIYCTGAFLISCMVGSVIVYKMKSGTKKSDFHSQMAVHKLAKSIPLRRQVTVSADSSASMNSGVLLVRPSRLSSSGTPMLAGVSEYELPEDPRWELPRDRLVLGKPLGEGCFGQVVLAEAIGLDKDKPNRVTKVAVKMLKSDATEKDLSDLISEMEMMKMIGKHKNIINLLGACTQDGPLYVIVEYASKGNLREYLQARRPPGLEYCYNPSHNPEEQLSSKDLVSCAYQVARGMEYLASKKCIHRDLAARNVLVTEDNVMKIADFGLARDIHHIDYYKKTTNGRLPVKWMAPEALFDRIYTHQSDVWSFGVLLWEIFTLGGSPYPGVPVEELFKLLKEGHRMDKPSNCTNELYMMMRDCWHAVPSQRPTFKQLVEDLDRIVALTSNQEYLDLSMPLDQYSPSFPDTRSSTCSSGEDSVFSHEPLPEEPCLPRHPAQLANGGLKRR

[31] = tested on: Receptor-type tyrosine-protein kinase FLT3 (Homo sapiens), P36888 [D835Y]; experiment: Inhibition of FLT3(D835Y) at 5 uM
[32] = biological target: Mitogen-activated protein kinase kinase kinase kinase 4 (Homo sapiens) (UniProt O95819); experiment: Inhibition of HGK at 5 uM
Sequence of Mitogen-activated protein kinase kinase kinase kinase 4 (Homo sapiens) (O95819 2-1239 limits assumed): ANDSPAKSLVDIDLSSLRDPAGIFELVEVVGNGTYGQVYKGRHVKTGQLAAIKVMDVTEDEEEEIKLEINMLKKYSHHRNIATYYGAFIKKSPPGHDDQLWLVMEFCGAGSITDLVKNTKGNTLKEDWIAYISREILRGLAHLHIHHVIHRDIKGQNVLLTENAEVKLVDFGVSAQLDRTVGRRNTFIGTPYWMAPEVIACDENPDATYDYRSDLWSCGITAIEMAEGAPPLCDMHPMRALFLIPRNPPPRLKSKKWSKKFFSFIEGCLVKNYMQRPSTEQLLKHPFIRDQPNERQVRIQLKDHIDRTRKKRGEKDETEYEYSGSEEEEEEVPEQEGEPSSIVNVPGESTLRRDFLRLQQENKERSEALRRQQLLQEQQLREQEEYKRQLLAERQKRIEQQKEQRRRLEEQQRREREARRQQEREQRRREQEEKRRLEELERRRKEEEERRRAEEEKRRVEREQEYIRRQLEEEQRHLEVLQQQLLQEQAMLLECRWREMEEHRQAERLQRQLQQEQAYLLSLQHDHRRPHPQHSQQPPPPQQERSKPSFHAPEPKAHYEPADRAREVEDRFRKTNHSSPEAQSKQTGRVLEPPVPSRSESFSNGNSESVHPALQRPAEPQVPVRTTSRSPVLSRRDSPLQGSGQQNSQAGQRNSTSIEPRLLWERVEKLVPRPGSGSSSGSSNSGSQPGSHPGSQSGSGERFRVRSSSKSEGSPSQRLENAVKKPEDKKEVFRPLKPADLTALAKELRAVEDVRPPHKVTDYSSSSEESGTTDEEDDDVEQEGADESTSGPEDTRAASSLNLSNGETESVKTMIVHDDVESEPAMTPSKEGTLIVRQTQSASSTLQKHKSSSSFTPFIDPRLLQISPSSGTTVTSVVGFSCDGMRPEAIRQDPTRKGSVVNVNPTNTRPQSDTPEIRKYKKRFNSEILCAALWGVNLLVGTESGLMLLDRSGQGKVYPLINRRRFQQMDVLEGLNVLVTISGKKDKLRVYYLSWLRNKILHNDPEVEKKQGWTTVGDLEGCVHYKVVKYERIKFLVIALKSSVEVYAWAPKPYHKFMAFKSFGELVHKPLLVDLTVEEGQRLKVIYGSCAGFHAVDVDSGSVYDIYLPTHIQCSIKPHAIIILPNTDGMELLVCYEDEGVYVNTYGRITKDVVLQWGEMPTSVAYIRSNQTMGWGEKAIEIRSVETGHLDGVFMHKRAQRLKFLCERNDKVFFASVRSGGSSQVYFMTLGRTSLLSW

[33] = biological target: Vascular endothelial growth factor receptor 2 (Homo sapiens) (UniProt P35968); experiment: Inhibition of KDR at 5 uM
[34] = biological target: Serine/threonine-protein kinase MARK1 (Homo sapiens) (UniProt Q9P0L2); experiment: Inhibition of MARK1 at 5 uM
Sequence of Serine/threonine-protein kinase MARK1 (Homo sapiens) (Q9P0L2 whole entry, looked up): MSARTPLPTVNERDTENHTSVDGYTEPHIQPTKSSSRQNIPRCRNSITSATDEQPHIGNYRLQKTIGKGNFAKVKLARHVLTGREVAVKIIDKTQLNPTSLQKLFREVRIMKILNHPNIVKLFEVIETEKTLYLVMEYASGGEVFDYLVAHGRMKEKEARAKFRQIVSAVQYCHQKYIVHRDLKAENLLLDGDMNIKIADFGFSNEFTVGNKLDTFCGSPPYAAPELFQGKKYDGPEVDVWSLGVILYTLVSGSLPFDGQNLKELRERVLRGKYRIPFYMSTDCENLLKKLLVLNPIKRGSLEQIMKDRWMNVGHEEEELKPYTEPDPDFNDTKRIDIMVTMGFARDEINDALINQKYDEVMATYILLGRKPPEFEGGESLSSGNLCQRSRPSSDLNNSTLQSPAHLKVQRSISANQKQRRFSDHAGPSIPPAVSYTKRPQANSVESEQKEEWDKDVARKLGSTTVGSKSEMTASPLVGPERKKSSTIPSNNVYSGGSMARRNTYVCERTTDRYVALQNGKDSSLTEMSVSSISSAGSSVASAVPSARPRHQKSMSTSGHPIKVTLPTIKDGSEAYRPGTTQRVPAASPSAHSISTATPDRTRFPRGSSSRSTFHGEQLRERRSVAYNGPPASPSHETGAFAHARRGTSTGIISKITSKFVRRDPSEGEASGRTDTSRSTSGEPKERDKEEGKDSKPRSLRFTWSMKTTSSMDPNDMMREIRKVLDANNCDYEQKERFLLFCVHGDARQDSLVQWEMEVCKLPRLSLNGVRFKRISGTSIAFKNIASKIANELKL

[35] = biological target: Ribosomal protein S6 kinase alpha-5 (Homo sapiens) (UniProt O75582); experiment: Inhibition of MSK1 at 5 uM
[36] = biological target: Serine/threonine-protein kinase PAK 2 (Homo sapiens) (UniProt Q13177); experiment: Inhibition of PAK2 at 5 uM
Sequence of Serine/threonine-protein kinase PAK 2 (Homo sapiens) (Q13177 whole entry): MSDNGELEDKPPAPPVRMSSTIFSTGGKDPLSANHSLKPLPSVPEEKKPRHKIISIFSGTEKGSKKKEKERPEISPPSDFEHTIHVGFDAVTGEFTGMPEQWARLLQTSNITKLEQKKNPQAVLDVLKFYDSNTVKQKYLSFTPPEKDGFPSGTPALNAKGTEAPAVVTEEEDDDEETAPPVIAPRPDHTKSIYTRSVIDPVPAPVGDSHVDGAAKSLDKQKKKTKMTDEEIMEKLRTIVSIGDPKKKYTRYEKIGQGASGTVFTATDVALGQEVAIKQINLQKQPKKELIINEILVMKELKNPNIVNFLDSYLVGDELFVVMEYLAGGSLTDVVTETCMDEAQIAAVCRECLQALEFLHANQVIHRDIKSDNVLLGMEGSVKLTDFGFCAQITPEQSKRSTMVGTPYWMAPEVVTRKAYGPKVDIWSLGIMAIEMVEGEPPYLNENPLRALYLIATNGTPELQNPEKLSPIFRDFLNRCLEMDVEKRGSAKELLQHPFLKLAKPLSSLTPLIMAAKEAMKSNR

[37] = biological target: Serine/threonine-protein kinase pim-2 (Homo sapiens, UniProt Q9P1W9); experiment: Inhibition of PIM2 at 5 uM
[38] = Inhibition of PKA at 5 uM
[39] = biological target: Protein kinase C zeta type (Homo sapiens) (UniProt Q05513); experiment: Inhibition of PKCzeta at 5 uM
[40] = biological target: Serine/threonine-protein kinase D2 (Homo sapiens) (UniProt Q9BZL6); experiment: Inhibition of PKD2 at 5 uM
[41] = biological target: Serine/threonine-protein kinase PLK1 (Homo sapiens) (UniProt P53350); experiment: Inhibition of PLK1 at 5 uM
[42] = biological target: MAP kinase-activated protein kinase 5 (Homo sapiens) (UniProt Q8IW41); experiment: Inhibition of PRAK at 5 uM
[43] = biological target: Tyrosine-protein kinase SYK (Homo sapiens) (UniProt P43405); experiment: Inhibition of SYK at 5 uM
[44] = biological target: 3-phosphoinositide-dependent protein kinase 1 (PDPK1) (Homo sapiens) (UniProt O15530); experiment: Inhibition of PDK1 at 5 uM

CCCOc1ccc(/C=C2\SC(=O)NC2=O)cc1
Activity (Mus musculus [1]): 2.6 g/dL
Activity (Mus musculus [2]): 80 U/L
Activity (Mus musculus [3]): 878 U/L
Activity (Mus musculus [4]): 760 U/L
Activity (Mus musculus [5]): 17 mg/dL
Activity (Mus musculus [6]): 14 mg/dL
Activity (Mus musculus [7]): 5.7 mg/dL
Activity (Mus musculus [8]): 0.2 mg/dL
Activity (Mus musculus [9]): 0.2 mg/dL
Activity (Mus musculus [10]): 150 mmol/L
Activity (Mus musculus [11]): 87 mg/dL
Activity (Mus musculus [12]): Non-toxic
Activity [13]: 50%
Activity (Mus musculus [14]): 11.7 g/dL
Activity (Mus musculus [15]): 12.2 g/dL
inhibition [16]: 5%
inhibition [17]: 4%
Activity (Mus musculus [18]): 4.95 ×10⁹ /L
Activity (Mus musculus [19]): 3.61 ×10⁹ /L
Activity (Mus musculus [20]): 2.9 g/dL
inhibition [21]: 3%
inhibition [22]: 10%
inhibition [23]: -8%
inhibition [24]: -2%
inhibition [25]: 4%
inhibition [26]: 7%
inhibition [27]: -1%
inhibition [28]: 68%
inhibition [29]: -1%
inhibition [30]: 1%
inhibition [31]: 9%
inhibition [32]: 9%
inhibition [33]: -4%
inhibition [34]: -6%
inhibition [35]: -1%
inhibition [36]: -1%
inhibition [37]: 62%
inhibition [38]: 3%
inhibition [39]: 3%
inhibition [40]: -3%
inhibition [41]: 9%
inhibition [42]: 4%
inhibition [43]: -3%
inhibition [44]: 1%
